These results are taken from ChEMBL document CHEMBL1140274, “Synthesis of (1,4)-naphthoquinono-[3,2-c]-1H-pyrazoles and their (1,4)-naphthohydroquinone derivatives as antifungal, antibacterial, and anticancer agents” (2005).

In assay [1] the test system is Candida parapsilosis. Nature of the assay: In-vitro minimum inhibitory concentration against the growth of Candida parapsilosis (ATCC 22019). The format is functional. The settings on record: Lodderomyces parapsilosis. Put shortly:
(§1)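 Broth microdilution following NCCLS, run in 96-well plates with RPMI 1640 medium buffered with MOPS. The MIC was the endpoint against each fungal isolate.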

For assay [2], the system named is Candida albicans. The experiment in a line: In-vitro minimum inhibitory concentration against the growth of Candida albicans. The format is functional. Put shortly: as §1
The test system of assay [3] is Escherichia coli. The experiment in a line: In-vitro minimum inhibitory concentration against the growth of Escherichia coli. The format is functional. Put shortly: (§2)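 Broth microdilution following NCCLS against each bacterial strain, with the MIC taken as the endpoint.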
In assay [4] the test system is Sporothrix schenckii. Nature of the assay: In-vitro minimum inhibitory concentration against the growth of Sporothrix schenckii. The format is functional. Put shortly: as §1
The test system of assay [5] is Aspergillus fumigatus. The experiment in a line: In-vitro minimum inhibitory concentration against the growth of Aspergillus fumigatus. The format is functional. A digest of the protocol: as §1
The test system of assay [6] is Klebsiella pneumoniae. The experiment in a line: In-vitro minimum inhibitory concentration against the growth of Klebsiella pneumoniae. The format is functional. Put shortly:
as §2

In assay [7] the test system is Staphylococcus aureus. The experiment in a line: In-vitro minimum inhibitory concentration against the growth of Staphylococcus aureus. The format is functional. A digest of the protocol: as §2
Assay [8] concerns Pseudomonas aeruginosa. The experiment in a line: In-vitro minimum inhibitory concentration against the growth of Pseudomonas aeruginosa. The format is functional. A digest of the protocol: as §2
Assay [9] concerns Enterococcus faecalis. Nature of the assay: In-vitro minimum inhibitory concentration against the growth of Streptococcus faecalis. The format is functional. Put shortly: as §2
Assay [10] relates to Cryptococcus neoformans. Nature of the assay: In-vitro minimum inhibitory concentration against the growth of Cryptococcus neoformans. The format is functional. Put shortly: as §1
Assay [11] deals with Trichophyton benhamiae. The experiment in a line: In-vitro minimum inhibitory concentration against the growth of Trichophyton mentagrophytes. The format is functional, Trichophyton mentagraphytes. Put shortly: as §1
Assay [12] concerns Rattus norvegicus. The experiment in a line: Anticancer activity against Walker 256 carcinosarcoma in rats at a dose of 10 mg/kg [Active]. The format is functional.
The test system of assay [13] is Rattus norvegicus. The experiment in a line: Anticancer activity against Walker 256 carcinosarcoma in rats at a dose of 50 mg/kg [Inactive]. The format is functional.

Converted amounts (≈) assume the structure as drawn. Some results are limits rather than exact numbers.

For `CCOC(=O)c1[nH]nc2c1C(=O)c1ccccc1C2=O`, the MIC was greater than 50 µg/mL in assay [1]; greater than 50 µg/mL in assay [2]; 25 µg/mL (≈ 92.5 µM) in assay [3]; greater than 50 µg/mL in assay [4]; greater than 50 µg/mL in assay [5]; 12.5 µg/mL (≈ 46.3 µM) in assay [6]. Besides, the minimal inhibitory concentration (MIC) was 25 µg/mL (≈ 92.5 µM) in [7]; greater than 50 µg/mL in assay [8]; 12.5 µg/mL (≈ 46.3 µM) in [9]; greater than 50 µg/mL in [10]; greater than 50 µg/mL in assay [11].
On to `CNC(=O)c1[nH]nc2c1C(=O)c1ccccc1C2=O`, for which the MIC in assay [1] was 50 µg/mL (≈ 196 µM); in assay [2] it was greater than 50 µg/mL; in [3], greater than 50 µg/mL; in assay [4] it was greater than 50 µg/mL; in assay [5] it was greater than 50 µg/mL; in assay [6], 25 µg/mL (≈ 97.9 µM). Moreover, the MIC in assay [7], in [8], in assay [9], in assay [10] and in [11] was greater than 50 µg/mL each time.
Regarding `NNC(=O)c1[nH]nc2c1C(=O)c1ccccc1C2=O`, the MIC in [1], in assay [2], in [3], in assay [4], in [5] and in assay [6] was greater than 50 µg/mL each time. Moreover, the MIC in [7], in assay [8], in assay [9], in assay [10] and in [11] was greater than 50 µg/mL in each case.
Regarding `O=C1c2ccccc2C(=O)c2c1n[nH]c2C(=O)NNc1ccccc1`, the MIC was greater than 50 µg/mL in [1]; greater than 50 µg/mL in [2]; greater than 50 µg/mL in assay [3]; greater than 50 µg/mL in [4]; greater than 50 µg/mL in [5]; 12.5 µg/mL (≈ 37.6 µM) in assay [6]. For the same molecule, the MIC in assay [7] is greater than 50 µg/mL; in [8], greater than 50 µg/mL; in assay [9], 25 µg/mL (≈ 75.2 µM); in assay [10], greater than 50 µg/mL; in assay [11] it was greater than 50 µg/mL.
As for `OC(Cn1cncn1)(Cn1cncn1)c1ccc(F)cc1F` [FLUCONAZOLE], the MIC in assay [1] is 2 µg/mL (≈ 6.53 µM); in assay [2], 1 µg/mL (≈ 3.27 µM); in assay [4] it was 2 µg/mL (≈ 6.53 µM); in assay [5], 2 µg/mL (≈ 6.53 µM); in assay [10], 1 µg/mL (≈ 3.27 µM); in assay [11], 0.5 µg/mL (≈ 1.63 µM).
Take NYSTATIN: the values for the MIC in [2], in assay [4] and in [10] were 7.8 µg/mL, 13.2 µg/mL and 3.5 µg/mL, respectively.
In the case of `NC[C@H]1O[C@H](O[C@H]2[C@H](O)[C@@H](O[C@H]3O[C@H](CO)[C@@H](O)[C@H](N)[C@H]3O)[C@H](N)C[C@@H]2N)[C@H](O)[C@@H](O)[C@@H]1O` [KANAMYCIN], the MIC in [3] was 16 µg/mL (≈ 33 µM); in assay [6], 32 µg/mL (≈ 66 µM); in assay [7], 2 µg/mL (≈ 4.13 µM); in assay [8], greater than 128 µg/mL.
Take `O=C(NNc1ccc([N+](=O)[O-])cc1[N+](=O)[O-])c1[nH]nc2c(O)c3ccccc3c(O)c12`: the minimal inhibitory concentration (MIC) in assay [1] was greater than 50 µg/mL; in assay [2], 25 µg/mL (≈ 58.9 µM); in [3] it was greater than 50 µg/mL; in assay [4], greater than 50 µg/mL; in assay [5] it was greater than 50 µg/mL; in assay [6], greater than 50 µg/mL. The minimum inhibitory concentration (MIC) in assay [7], in assay [8], in assay [9], in [10] and in assay [11] was greater than 50 µg/mL in each case.
For `C[C@@H]1[C@H](O)[C@@H](C)/C=C/C=C/C=C/C=C/C=C/C=C/C=C/[C@H](O[C@@H]2O[C@H](C)[C@@H](O)[C@H](N)[C@@H]2O)C[C@@H]2O[C@](O)(C[C@@H](O)C[C@@H](O)[C@H](O)CC[C@@H](O)C[C@@H](O)CC(=O)O[C@H]1C)C[C@H](O)[C@H]2C(=O)O` [AMPHOTERICIN B], the minimal inhibitory concentration (MIC) was found to be 0.39 µg/mL (≈ 0.422 µM) in assay [2], 0.78 µg/mL (≈ 0.844 µM) in assay [10] and 1.56 µg/mL (≈ 1.69 µM) in [11].
For the molecule `NNC(=O)c1[nH]nc2c(O)c3ccccc3c(O)c12`, the MIC was greater than 50 µg/mL in [1]; 25 µg/mL (≈ 96.8 µM) in [2]; greater than 50 µg/mL in assay [3]; greater than 50 µg/mL in assay [4]; greater than 50 µg/mL in assay [5]; greater than 50 µg/mL in [6]. The MIC was greater than 50 µg/mL in assay [7]; greater than 50 µg/mL in [8]; greater than 50 µg/mL in assay [9]; 25 µg/mL (≈ 96.8 µM) in assay [10]; greater than 50 µg/mL in assay [11].
As for `CCCCNC(=O)c1[nH]nc2c1C(=O)c1ccccc1C2=O`, the MIC in assay [1], in [2], in [3], in [4], in assay [5] and in assay [6] was greater than 50 µg/mL throughout. In addition, the MIC in assay [7], in [8], in [9], in assay [10] and in assay [11] was greater than 50 µg/mL each time.
Regarding `O=C1C=CC(=O)c2c(O)ccc(O)c21` [NAPHTHAZALIN], the T/C in [12] was found to be 37%.
For the molecule `C=CCNC(=O)c1[nH]nc2c1C(=O)c1ccccc1C2=O`, the MIC in [1] is greater than 50 µg/mL; in assay [2], greater than 50 µg/mL; in [3] it was 12.5 µg/mL (≈ 44.4 µM); in assay [4], greater than 50 µg/mL; in [5], greater than 50 µg/mL; in [6] it was 12.5 µg/mL (≈ 44.4 µM). Also, the MIC in assay [7], in assay [8], in [9], in assay [10] and in assay [11] was greater than 50 µg/mL throughout.
`O=C1c2ccccc2C(=O)c2[nH]ncc21` yielded a T/C in assay [13] of 115%.
Take `Clc1ccc(COC(Cn2ccnc2)c2ccc(Cl)cc2Cl)c(Cl)c1` (stereo not given) [MICONAZOLE]: the MIC in assay [2] is 25 µg/mL (≈ 60.1 µM); in assay [5] it was 12.5 µg/mL (≈ 30 µM); in assay [10] it was 12.5 µg/mL (≈ 30 µM); in assay [11], less than 0.78 µg/mL.
For the molecule `O=C1c2ccccc2C(=O)c2c1n[nH]c2C(=O)NCCO`, the minimal inhibitory concentration (MIC) in [1] was greater than 50 µg/mL; in [2], greater than 50 µg/mL; in assay [3], 25 µg/mL (≈ 87.6 µM); in [4] it was greater than 50 µg/mL; in assay [5], greater than 50 µg/mL; in [6], 25 µg/mL (≈ 87.6 µM). In addition, the MIC in assay [7], in assay [8], in assay [9], in assay [10] and in assay [11] was greater than 50 µg/mL in each case.
As to `CCOC(=O)c1[nH]nc2c(O)c3ccccc3c(O)c12`, the MIC is 12.5 µg/mL (≈ 45.9 µM) in assay [1]; 6.25 µg/mL (≈ 23 µM) in assay [2]; 6.25 µg/mL (≈ 23 µM) in assay [3]; 50 µg/mL (≈ 184 µM) in assay [4]; 25 µg/mL (≈ 91.8 µM) in [5]; 6.25 µg/mL (≈ 23 µM) in [6]. Further, the MIC in [7] is 25 µg/mL (≈ 91.8 µM); in assay [8], greater than 50 µg/mL; in [9] it was 25 µg/mL (≈ 91.8 µM); in assay [10], 6.25 µg/mL (≈ 23 µM); in assay [11], 25 µg/mL (≈ 91.8 µM).
As to GENTAMICIN, the minimal inhibitory concentration (MIC) in assay [6] came out at 0.39 µg/mL; in assay [7], 0.78 µg/mL; in [8] it was 0.78 µg/mL.

As usually defined, the MIC is the lowest concentration found to suppress growth. By T/C is commonly meant the result in the treated group divided by that in the control group, in per cent.
